In ChEMBL document CHEMBL2150858 (J Med Chem, 2011):
≈ marks a conversion by molar mass, not a printed value. Calls of active or inactive are those of the source. The rule behind the calls is not given here.

Assays:
[1] = target: Calcium/calmodulin-dependent protein kinase kinase 2 (Homo sapiens, UniProt Q96RR4); assay: Binding affinity to CAMKK2
Summary of the method: (§1)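 Compounds were diluted from 40× DMSO stocks, 11 concentrations plus blank in duplicate. Incubation 1 h at room temperature with shaking in SeaBlock/PBS/Tween 20/DTT buffer, then bead wash. Kd determined; 40000 nM denotes no binding.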

[2] = Toxicity in human Caki1 cells; type: cell-based, CAKI-1; conditions: read-out: LD50 (the source's name)
Summary of the method: (§2)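 NCI-60 human cancer cell line screen, two-stage. All lines first receive a single 10 μM dose. Selected compounds then go to a five-concentration assay spanning 100 μM to 10 nM, with 48 h exposure. LD50 (cell kill) is derived from the dose-response and kept separate from GI50 (growth retardation without cell death).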

[3] = target: Dual specificity tyrosine-phosphorylation-regulated kinase 1A (Homo sapiens) (UniProt Q13627); assay: Binding affinity to DYRK1A assessed as ATP binding remaining at 10 uM
Summary of the method: (§3)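 Ambit phage-display competition binding against immobilized ATP-site ligands. Kinase-tagged T7 phage or HEK-293-expressed DNA-tagged kinases were incubated with liganded streptavidin beads and compound at 10 μM, 1 h at room temperature with shaking. After washing, retained kinase was quantified; readout is percent of control binding remaining.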

[4] = tested on: Aorta; assay: Antiangiogenic activity in Fischer rat aorta fragments assessed as vessel outgrowth at 100 ug/mL after 5 days relative to ageladine-A sulfate; type: functional
[5] = tested on: Malme-3M; assay: Induction of cell growth in human MALME-3M cells at 10 uM; type: functional
[6] = target: Calcium/calmodulin-dependent protein kinase kinase 1 (Homo sapiens, UniProt Q8N5S9); assay: Binding affinity to CAMKK1
Sequence of Calcium/calmodulin-dependent protein kinase kinase 1 (Q8N5S9 whole entry): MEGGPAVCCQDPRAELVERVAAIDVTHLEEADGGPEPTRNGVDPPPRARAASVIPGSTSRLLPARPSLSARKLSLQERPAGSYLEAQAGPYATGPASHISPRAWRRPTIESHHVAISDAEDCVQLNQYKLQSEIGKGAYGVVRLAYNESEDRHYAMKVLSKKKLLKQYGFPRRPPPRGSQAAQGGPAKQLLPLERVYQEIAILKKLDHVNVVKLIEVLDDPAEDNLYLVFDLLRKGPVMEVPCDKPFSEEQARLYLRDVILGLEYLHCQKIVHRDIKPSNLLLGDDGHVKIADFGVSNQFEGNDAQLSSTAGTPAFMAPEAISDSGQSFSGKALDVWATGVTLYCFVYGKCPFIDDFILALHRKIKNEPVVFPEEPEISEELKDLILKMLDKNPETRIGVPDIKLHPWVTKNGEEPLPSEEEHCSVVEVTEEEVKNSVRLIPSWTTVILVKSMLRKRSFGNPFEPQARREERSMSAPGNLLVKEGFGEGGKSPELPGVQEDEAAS
Summary of the method: (§4)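 Competition binding run by Ambit. They were mixed with ligand-loaded streptavidin magnetic beads and compound (40× DMSO stocks) in SeaBlock/PBS/Tween/DTT buffer. Incubation was 1 h at room temperature, then beads were washed. KD was determined from 11 concentrations plus a blank, in duplicate. A value of 40000 nM indicates no binding.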

[7] = Inhibition of GSK3 at 100 uM
[8] = target: T1, Matrix metalloproteinase-14 (Homo sapiens, UniProt P50281); assay: Inhibition of MMP14 using MOCAc-Pro-Leu-Gly-Leu-A2pr(Dnp)-Ala-Arg- NH2 as substrate at 20 ug/ml preincubated for 10 mins measured after 3 hrs by fluorescence assay
Summary of the method: (§5)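 Fluorogenic MMP assay (modified Knight method) in TNC buffer: 50 mM Tris-HCl pH 7.5, 150 mM NaCl, 10 mM CaCl2, 0.05% Brij-35. Enzyme stock was 5 ng/mL for MMP-2 and 40 ng/mL for MT1-MMP, preincubated with sample 10 min at 37 °C. Substrate solution at 10 μM was added, then incubated 3 h at 37 °C. Fluorescence read at ex 328/em 393 nm; a no-enzyme blank was subtracted. Controls were batimastat and 1% DMSO.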

[9] = Toxicity in human IGROV1 cells; type: cell-based, IGROV-1; conditions: read-out: LD50 (the source's name); summary of the method: as §2
[10] = target: Mitogen-activated protein kinase kinase kinase 19 (Homo sapiens) (UniProt Q56UN5); assay: Binding affinity to YSK4 assessed as ATP binding remaining at 10 uM; summary of the method: as §3
[11] = target: Non-receptor tyrosine-protein kinase TYK2 (Homo sapiens) (UniProt P29597); assay: Binding affinity to JH domain of TYK2 assessed as ATP binding remaining at 10 uM; summary of the method: as §3
Sequence of Non-receptor tyrosine-protein kinase TYK2 (Homo sapiens) (P29597 whole entry, the tested form may be a part): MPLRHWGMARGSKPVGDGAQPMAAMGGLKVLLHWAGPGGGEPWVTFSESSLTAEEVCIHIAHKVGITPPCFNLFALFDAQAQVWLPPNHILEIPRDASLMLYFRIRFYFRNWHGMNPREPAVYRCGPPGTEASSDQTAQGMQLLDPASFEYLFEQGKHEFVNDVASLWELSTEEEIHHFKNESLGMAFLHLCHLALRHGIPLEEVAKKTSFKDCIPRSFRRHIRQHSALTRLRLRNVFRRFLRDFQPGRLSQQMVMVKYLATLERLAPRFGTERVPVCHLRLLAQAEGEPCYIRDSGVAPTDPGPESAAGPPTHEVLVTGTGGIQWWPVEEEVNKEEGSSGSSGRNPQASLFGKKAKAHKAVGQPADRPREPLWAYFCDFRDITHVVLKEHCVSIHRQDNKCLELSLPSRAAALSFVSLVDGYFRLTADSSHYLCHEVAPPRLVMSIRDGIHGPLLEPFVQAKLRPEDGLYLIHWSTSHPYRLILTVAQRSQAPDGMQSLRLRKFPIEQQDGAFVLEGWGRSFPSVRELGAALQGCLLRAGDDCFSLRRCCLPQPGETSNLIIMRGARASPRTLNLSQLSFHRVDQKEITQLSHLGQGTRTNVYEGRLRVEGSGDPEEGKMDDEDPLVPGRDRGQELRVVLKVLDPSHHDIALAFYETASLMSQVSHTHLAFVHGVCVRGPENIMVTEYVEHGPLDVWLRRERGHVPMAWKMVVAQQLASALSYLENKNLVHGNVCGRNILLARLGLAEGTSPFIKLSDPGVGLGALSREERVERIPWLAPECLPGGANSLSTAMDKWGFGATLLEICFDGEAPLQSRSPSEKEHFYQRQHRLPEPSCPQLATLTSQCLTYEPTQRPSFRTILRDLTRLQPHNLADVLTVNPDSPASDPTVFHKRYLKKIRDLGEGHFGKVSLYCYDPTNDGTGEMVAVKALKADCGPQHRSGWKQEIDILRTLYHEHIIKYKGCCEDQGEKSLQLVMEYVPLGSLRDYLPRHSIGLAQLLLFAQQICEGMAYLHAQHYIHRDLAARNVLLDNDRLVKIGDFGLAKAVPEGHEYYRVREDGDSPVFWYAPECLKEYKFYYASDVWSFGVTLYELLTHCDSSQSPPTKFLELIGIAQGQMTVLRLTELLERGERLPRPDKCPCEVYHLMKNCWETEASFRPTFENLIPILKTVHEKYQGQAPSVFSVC

[12] = tested on: Aorta; assay: Antiangiogenic activity in Fischer rat aorta fragments assessed as vessel outgrowth after 5 days; type: functional, tissue-based; conditions: 120 h
Summary of the method: (§6)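 Thoracic aorta rings (1 mm cross-sections) from 3–9 month-old female Fischer rats, each embedded in fibrin gel with 5 μg/mL aprotinin. Compound added from DMSO stock, max final 100 μg/mL, six replicates; 0.1% DMSO vehicle control. Grown 5 days at 37 °C in 5% CO2, medium changed on day 4. On day 5, microvessel outgrowth was scored manually at 40× as percent of field occupied.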

[13] = tested on: Aorta; assay: Antiangiogenic activity in Fischer rat aorta fragments assessed as vessel outgrowth at 100 ug/mL after 5 days; type: functional; conditions: 120 h; summary of the method: as §6
[14] = Binding affinity to DYRK2 assessed as ATP binding remaining at 10 uM; summary of the method: as §3
[15] = target: Calcium/calmodulin-dependent protein kinase type II subunit gamma (Homo sapiens, UniProt Q13555); assay: Binding affinity to CAMK2G; summary of the method: as §1
Sequence of Calcium/calmodulin-dependent protein kinase type II subunit gamma (Q13555 whole entry, the tested form may be a part): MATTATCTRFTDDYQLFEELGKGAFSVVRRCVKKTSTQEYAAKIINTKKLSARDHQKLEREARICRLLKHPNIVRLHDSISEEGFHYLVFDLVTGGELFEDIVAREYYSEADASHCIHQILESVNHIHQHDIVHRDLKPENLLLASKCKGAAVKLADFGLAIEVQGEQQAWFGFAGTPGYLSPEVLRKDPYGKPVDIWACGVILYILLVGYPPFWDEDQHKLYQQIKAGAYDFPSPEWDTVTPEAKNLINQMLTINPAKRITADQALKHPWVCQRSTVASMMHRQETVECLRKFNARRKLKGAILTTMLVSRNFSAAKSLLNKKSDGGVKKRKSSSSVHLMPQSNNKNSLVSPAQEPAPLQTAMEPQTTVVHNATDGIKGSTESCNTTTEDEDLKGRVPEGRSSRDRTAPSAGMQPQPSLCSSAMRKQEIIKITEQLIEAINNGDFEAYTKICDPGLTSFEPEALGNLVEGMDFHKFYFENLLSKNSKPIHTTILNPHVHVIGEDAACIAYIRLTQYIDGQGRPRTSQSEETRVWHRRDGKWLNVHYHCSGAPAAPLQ

[16] = tested on: Aorta; assay: Antiangiogenic activity in Fischer rat aorta fragments assessed as vessel outgrowth at 100 ug/mL after 5 days relative to PI-88; type: functional
[17] = Toxicity in human NCI-H460 cells; type: cell-based; conditions: read-out: LD50 (the source's name); summary of the method: as §2
[18] = Toxicity in human SK-MEL-5 cells; type: cell-based; conditions: read-out: LD50 (the source's name); summary of the method: as §2
[19] = tested on: Aorta; assay: Antiangiogenic activity in Fischer rat aorta fragments assessed as vessel outgrowth at 10 ug/mL after 5 days; type: functional; conditions: 120 h; summary of the method: as §6
[20] = tested on: CAKI-1; assay: Growth inhibition of human Caki1 cells at 10 uM; type: functional; conditions: read-out: GI
[21] = tested on: Aorta; assay: Antiangiogenic activity in Fischer rat aorta fragments assessed as vessel outgrowth at 0.1 ug/mL after 5 days; type: functional; conditions: 120 h; summary of the method: as §6
[22] = target: T2, 72 kDa type IV collagenase (Homo sapiens, UniProt P08253); assay: Inhibition of human recombinant MMP2 using MOCAc-Pro-Leu-Gly-Leu-A2pr(Dnp)-Ala-Arg- NH2 as substrate at 20 ug/ml preincubated for 10 mins measured after 3 hrs by fluorescence assay; summary of the method: as §5
[23] = target: Protein kinase C epsilon type (Homo sapiens, UniProt Q02156); assay: Binding affinity to PRKCE; summary of the method: as §4
[24] = Toxicity in human M14 cells; type: cell-based; conditions: read-out: LD50 (the source's name); summary of the method: as §2
[25] = tested on: Aorta; assay: Antiangiogenic activity in Fischer rat aorta fragments assessed as vessel outgrowth at 1 ug/mL after 5 days; type: functional; conditions: 120 h; summary of the method: as §6
[26] = target: Casein kinase I isoform alpha (Sus scrofa, UniProt O19175); assay: Inhibition of porcine brain CK1 using RRKHAAIGpSAYSITA as substrate
[27] = target: T3, Serine/threonine-protein kinase pim-1 (Homo sapiens, UniProt P11309); assay: Inhibition of human recombinant PIM1 using [gamma-32P] ATP at 100 uM after 30 mins by scintillation counting
Summary of the method: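 Recombinant human Pim1 assayed as for CDK1/CDK5: histone H1 substrate, 15 μM [γ-32P]ATP final, 30 °C. Read by P81 filter binding and scintillation counting; activity expressed as percent of no-inhibitor control after blank subtraction.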
Target sequence in this assay (P11309 whole entry, looked up): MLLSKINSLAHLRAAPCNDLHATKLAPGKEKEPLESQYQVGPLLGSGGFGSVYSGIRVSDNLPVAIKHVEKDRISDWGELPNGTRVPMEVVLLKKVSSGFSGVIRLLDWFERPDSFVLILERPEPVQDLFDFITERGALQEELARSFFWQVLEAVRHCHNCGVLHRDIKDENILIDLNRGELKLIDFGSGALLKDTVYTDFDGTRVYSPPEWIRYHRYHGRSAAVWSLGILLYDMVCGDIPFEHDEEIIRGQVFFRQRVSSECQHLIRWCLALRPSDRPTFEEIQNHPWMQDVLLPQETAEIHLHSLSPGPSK

[28] = tested on: NCI60; assay: Growth inhibition of human NCI60 cells at 1 to 10 uM; type: functional, cell-based
[29] = tested on: Oocyte; assay: Inhibition of starfish oocytes CDK1/cyclin B using [gamma-32P] ATP at 100 uM after 30 mins by scintillation counting; type: cell-based; conditions: Asteroidea
Summary of the method: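 Native CDK1/cyclin B from M-phase starfish oocytes, or recombinant human CDK5/p25. Assayed in buffer C (Mops pH 7.2, β-glycerophosphate, EGTA, MgCl2, DTT, vanadate) with 1 mg/mL histone H1 and 15 μM [γ-32P]ATP. Ran 30 min at 30 °C, spotted on P81 phosphocellulose, washed in dilute phosphoric acid, then scintillation counted. Blank subtracted; activity expressed as percent of no-inhibitor control.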

[30] = target: Cyclin-dependent kinase 5/CDK5 activator 1 (Homo sapiens, UniProt Q00535); assay: Inhibition of human recombinant CDK5/p25 using [gamma-32P] ATP after 30 mins by scintillation counting; type: protein-complex assay
Summary of the method: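 Native-format CDK5/p25 assay in buffer C (pH 7.2 Mops, β-glycerophosphate, EGTA, MgCl2, DTT, vanadate) with 1 mg/mL histone H1 and 15 μM [γ-32P]ATP, 30 min at 30 °C. Aliquots were spotted onto P81 phosphocellulose, washed in phosphoric acid and counted.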

[31] = target: T4, Casein kinase I isoform alpha (Sus scrofa) (UniProt O19175); assay: Inhibition of porcine brain CK1 using RRKHAAIGpSAYSITA as substrate at 100 uM
T4 sequence (whole entry): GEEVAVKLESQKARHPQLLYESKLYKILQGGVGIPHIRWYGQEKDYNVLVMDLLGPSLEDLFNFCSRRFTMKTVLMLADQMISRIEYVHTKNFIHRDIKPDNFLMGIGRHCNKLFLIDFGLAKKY

[32] = target: T2, 72 kDa type IV collagenase; assay: Inhibition of human recombinant MMP2 using MOCAc-Pro-Leu-Gly-Leu-A2pr(Dnp)-Ala-Arg- NH2 as substrate preincubated for 10 mins measured after 3 hrs by fluorescence assay
Summary of the method: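 Fluorogenic MMP-2 inhibition in TNC buffer (50 mM Tris-HCl pH 7.5, 150 mM NaCl, 10 mM CaCl2, 0.02% NaN3, 0.05% Brij-35). Enzyme stock 5 ng/mL preincubated with compound 10 min at 37 °C. Reaction started with substrate solution (10 μM), incubated 3 h at 37 °C. Read at ex 328/em 393 nm. No-enzyme blank subtracted. Batimastat positive control; 1% DMSO negative control.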
Target sequence in this assay (P08253 whole entry): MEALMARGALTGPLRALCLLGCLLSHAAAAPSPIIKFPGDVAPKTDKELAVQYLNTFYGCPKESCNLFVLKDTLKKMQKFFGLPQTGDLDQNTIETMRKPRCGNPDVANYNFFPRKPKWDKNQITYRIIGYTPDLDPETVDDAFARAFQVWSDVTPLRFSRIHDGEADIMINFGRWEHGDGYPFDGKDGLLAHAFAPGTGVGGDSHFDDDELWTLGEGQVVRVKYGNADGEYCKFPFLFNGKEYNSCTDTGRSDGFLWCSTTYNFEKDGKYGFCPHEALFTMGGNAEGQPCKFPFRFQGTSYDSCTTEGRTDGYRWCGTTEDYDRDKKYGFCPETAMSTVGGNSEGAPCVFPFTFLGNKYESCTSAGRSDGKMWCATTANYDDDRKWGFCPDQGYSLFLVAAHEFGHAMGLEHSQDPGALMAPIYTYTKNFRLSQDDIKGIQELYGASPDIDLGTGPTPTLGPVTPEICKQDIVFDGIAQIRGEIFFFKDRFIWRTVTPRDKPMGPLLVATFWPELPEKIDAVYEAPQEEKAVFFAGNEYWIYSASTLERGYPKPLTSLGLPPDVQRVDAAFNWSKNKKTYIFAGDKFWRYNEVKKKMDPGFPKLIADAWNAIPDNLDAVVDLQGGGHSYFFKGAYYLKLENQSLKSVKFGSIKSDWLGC

[33] = target: T1, Matrix metalloproteinase-14; assay: Inhibition of MMP14 using MOCAc-Pro-Leu-Gly-Leu-A2pr(Dnp)-Ala-Arg- NH2 as substrate preincubated for 10 mins measured after 3 hrs by fluorescence assay; summary of the method: as §5
[34] = target: Dual specificity tyrosine-phosphorylation-regulated kinase 1A (Rattus norvegicus) (UniProt Q63470); assay: Inhibition of rat recombinant GST-fused DYRK1A expressed in Escherichia coli using [gamma-32P] ATP at 100 uM after 30 mins by scintillation counting
Summary of the method: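 Rat DYRK1A, expressed in E. coli as a GST fusion and purified on glutathione-agarose. Assayed as for CDK1/cyclin B with 1 mg/mL myelin basic protein substrate and 15 μM [γ-32P]ATP, 30 min at 30 °C. Read by P81 filter binding and scintillation counting.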

[35] = target: Dual specificity tyrosine-phosphorylation-regulated kinase 1A (Rattus norvegicus, UniProt Q63470); assay: Inhibition of rat recombinant GST-fused DYRK1A expressed in Escherichia coli using [gamma-32P] ATP after 30 mins by scintillation counting
Summary of the method: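 DYRK1A purified by glutathione-agarose affinity chromatography. Product captured on P81 phosphocellulose and washed in phosphoric acid. Blank subtracted; activity expressed as % of uninhibited.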

[36] = target: Collagenase 3 (Homo sapiens, UniProt P45452); assay: Inhibition of MMP13
[37] = target: Neutrophil collagenase (Homo sapiens, UniProt P22894); assay: Inhibition of MMP8
[38] = target: T2, 72 kDa type IV collagenase; assay: Inhibition of MMP2
Summary of the method: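 Fluorogenic substrate assay on MMP-2 (5 ng/mL enzyme solution) in TNC buffer (50 mM Tris-HCl pH 7.5, 150 mM NaCl, 10 mM CaCl2, 0.05% Brij-35). Enzyme preincubated with compound for 10 min at 37 °C, then substrate solution (10 μM) added. Fluorescence read at ex 328/em 393 nm after 3 h at 37 °C. An enzyme-free blank was subtracted; batimastat served as positive control and 1% DMSO as negative.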
Target sequence in this assay (P08253 whole entry): as above

[39] = target: Macrophage metalloelastase (Homo sapiens, UniProt P39900); assay: Inhibition of MMP12
Sequence of Macrophage metalloelastase (P39900 whole entry): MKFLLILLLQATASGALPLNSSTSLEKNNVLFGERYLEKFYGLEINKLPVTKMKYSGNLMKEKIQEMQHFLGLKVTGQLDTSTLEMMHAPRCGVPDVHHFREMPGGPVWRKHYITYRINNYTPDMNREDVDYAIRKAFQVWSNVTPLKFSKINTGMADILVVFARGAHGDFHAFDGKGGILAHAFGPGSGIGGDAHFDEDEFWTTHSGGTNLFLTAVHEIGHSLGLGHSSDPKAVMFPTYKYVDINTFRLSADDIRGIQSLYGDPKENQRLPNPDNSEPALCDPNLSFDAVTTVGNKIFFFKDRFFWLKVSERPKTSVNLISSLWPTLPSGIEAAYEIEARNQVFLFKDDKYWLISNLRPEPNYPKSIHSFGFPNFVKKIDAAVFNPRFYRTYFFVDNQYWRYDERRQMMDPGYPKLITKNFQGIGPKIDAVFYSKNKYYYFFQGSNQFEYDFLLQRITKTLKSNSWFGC

[40] = target: Matrix metalloproteinase-9 (Homo sapiens, UniProt P14780); assay: Inhibition of MMP9
[41] = target: Interstitial collagenase (Homo sapiens, UniProt P03956); assay: Inhibition of MMP1
Sequence of Interstitial collagenase (P03956 whole entry): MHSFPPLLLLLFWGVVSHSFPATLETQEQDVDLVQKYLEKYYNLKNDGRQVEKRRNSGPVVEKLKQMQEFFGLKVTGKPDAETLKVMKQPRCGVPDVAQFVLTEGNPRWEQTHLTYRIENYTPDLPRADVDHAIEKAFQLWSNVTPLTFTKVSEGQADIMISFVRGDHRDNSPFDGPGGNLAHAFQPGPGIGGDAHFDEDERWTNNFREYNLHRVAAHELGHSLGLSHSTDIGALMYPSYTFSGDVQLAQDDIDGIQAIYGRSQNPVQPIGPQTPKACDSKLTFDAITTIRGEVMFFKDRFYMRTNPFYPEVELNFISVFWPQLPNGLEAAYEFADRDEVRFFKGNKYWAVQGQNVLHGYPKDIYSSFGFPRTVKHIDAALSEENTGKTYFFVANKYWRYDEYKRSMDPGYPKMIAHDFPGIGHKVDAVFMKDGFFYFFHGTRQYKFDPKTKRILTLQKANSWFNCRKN

[42] = target: T3, Serine/threonine-protein kinase pim-1; assay: Inhibition of human recombinant PIM1 using [gamma-32P] ATP after 30 mins by scintillation counting
Summary of the method: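 Human recombinant Pim1 was run with histone H1 substrate under the CDK1/CDK5 conditions: 15 μM [γ-32P]ATP at 30 °C for 30 min. Phosphocellulose filter binding and scintillation counting followed. Activity was expressed as % of maximal after blank subtraction, with DMSO controls.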

Sequence of Calcium/calmodulin-dependent protein kinase kinase 2 (Q96RR4 whole entry): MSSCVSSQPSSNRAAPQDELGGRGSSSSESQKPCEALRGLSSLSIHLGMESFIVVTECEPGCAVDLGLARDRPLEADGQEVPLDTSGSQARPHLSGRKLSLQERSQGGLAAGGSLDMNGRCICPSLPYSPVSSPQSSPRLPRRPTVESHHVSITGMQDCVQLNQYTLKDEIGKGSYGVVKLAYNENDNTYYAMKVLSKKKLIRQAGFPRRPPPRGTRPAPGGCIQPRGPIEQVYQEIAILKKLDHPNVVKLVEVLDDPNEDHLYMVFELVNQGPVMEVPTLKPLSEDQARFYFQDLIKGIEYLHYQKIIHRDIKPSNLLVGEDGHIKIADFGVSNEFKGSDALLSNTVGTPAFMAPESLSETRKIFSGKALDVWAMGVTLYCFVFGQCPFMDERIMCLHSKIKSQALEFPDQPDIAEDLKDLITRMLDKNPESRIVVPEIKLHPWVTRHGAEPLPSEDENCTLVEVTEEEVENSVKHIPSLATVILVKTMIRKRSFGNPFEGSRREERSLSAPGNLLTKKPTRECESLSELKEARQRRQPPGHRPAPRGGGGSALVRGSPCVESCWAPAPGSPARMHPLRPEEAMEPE

Nc1nc2c(-c3ccccn3)nccc2[nH]1
Kd [1]: 40 µM | CC50 [2]: 25 µM | Activity [3]: Active | fold change (FC) [4]: 3 | Activity [5]: 30% | Kd [6]: 40 µM | inhibition [7]: inactive | inhibition [8]: 6% | CC50 [9]: 25 µM | Activity [10]: Active | Activity [11]: Active | IC50 [12]: 8 µg/mL (≈ 37.9 µM) | inhibition at 100 µg/mL [13]: 100% | Activity [14]: Active | Kd [15]: 40 µM | fold change (FC) [16]: 14 | CC50 [17]: 25 µM | CC50 [18]: 25 µM | inhibition at 10 µg/mL [19]: 56% | inhibition of growth at 10 µM [20]: 95% | inhibition at 0.1 µg/mL [21]: 4% | inhibition [22]: 22% | Kd [23]: 40 µM | CC50 [24]: 25 µM | inhibition at 1 µg/mL [25]: 16% | IC50 [26]: 10 µM | inhibition [27]: inactive | growth inhibition (GI) [28]: Active

Nc1nc2c(-c3ccc[nH]3)nccc2[nH]1
inhibition [7]: inactive | inhibition [29]: inactive | IC50 [30]: 70 µM | inhibition [31]: inactive | IC50 [32]: 50.2 µM | IC50 [33]: 8.03 µM | inhibition [34]: inactive | inhibition [27]: inactive

Nc1nc2c(-c3cc(Br)c(Br)[nH]3)nccc2[nH]1 [AGELADINE A]
IC50 [35]: 30 µM | IC50 [32]: 4.76 µM | IC50 [36]: 1.32 µM | IC50 [37]: 1.09 µM | IC50 [38]: 3.36 µM | IC50 [39]: 0.924 µM | IC50 [40]: 2.21 µM | IC50 [41]: 5.6 µM | IC50 [33]: 0.56 µM | IC50 [42]: 10 µM | IC50 [26]: 50 µM
